TRPC4 block: inhibitors of mouse TRPC4 channel, primary screen, Fluo4 calcium, HEK293 TRPC4beta/mu-opioid cells | AID 2247, 2010 | 300,000 tested, 0.39% active | B-score at 10 µM | DAMGO-evoked Fluo4 calcium flux; active compounds read low;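 active means B-score over 3 SD under the library average, no early fluorescence shift, positive overall ratio signal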
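System: stable TRPC4beta/mu-opioid receptor HEK293 cells; Dosing: single-point compound dosing; Measured by: Fluo4 Ca2+ flux fluorescence; Read-out basis: per-well B score of integrated baseline-normalized Fluo4 ratio.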
TRPC4 PAM: positive allosteric modulators of TRPC4, primary screen, cell-based, mouse TRPC4beta, HEK293 mu-opioid, Fluo-4 calcium; 310,000 tested, 0.42% active; B-score at 10 µM; Short transient receptor potential channel 4 (Mus musculus), Q9QUQ5; AID 2227, 2009; DAMGO EC20, Fluo-4 Ca2+ flux; active compounds read high;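 active means B-score of calcium response area above 5 SD of library B-scores, with initial fluorescence ratio within 5 SD of library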;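 further: B-score of integrated fluorescence ratio over time as area under calcium response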
TRPC6 inh: mouse TRPC6 channel inhibitors, primary screen, cell-based, HEK293, membrane potential dye | ACh-evoked depolarization; active compounds read low | 310,000 tested, 1.1% active | B-score at 10 µM | Short transient receptor potential channel 6 (Mus musculus), Q61143;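 active means B-score under library mean minus 3 SD, initial fluorescence not abnormally high, positive integrated signal ratio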;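 further: B-score derived from integrated fluorescence ratio over the kinetic read; more negative B-score means stronger inhibition of depolarization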
Target sequence (Q61143 whole entry, looked up): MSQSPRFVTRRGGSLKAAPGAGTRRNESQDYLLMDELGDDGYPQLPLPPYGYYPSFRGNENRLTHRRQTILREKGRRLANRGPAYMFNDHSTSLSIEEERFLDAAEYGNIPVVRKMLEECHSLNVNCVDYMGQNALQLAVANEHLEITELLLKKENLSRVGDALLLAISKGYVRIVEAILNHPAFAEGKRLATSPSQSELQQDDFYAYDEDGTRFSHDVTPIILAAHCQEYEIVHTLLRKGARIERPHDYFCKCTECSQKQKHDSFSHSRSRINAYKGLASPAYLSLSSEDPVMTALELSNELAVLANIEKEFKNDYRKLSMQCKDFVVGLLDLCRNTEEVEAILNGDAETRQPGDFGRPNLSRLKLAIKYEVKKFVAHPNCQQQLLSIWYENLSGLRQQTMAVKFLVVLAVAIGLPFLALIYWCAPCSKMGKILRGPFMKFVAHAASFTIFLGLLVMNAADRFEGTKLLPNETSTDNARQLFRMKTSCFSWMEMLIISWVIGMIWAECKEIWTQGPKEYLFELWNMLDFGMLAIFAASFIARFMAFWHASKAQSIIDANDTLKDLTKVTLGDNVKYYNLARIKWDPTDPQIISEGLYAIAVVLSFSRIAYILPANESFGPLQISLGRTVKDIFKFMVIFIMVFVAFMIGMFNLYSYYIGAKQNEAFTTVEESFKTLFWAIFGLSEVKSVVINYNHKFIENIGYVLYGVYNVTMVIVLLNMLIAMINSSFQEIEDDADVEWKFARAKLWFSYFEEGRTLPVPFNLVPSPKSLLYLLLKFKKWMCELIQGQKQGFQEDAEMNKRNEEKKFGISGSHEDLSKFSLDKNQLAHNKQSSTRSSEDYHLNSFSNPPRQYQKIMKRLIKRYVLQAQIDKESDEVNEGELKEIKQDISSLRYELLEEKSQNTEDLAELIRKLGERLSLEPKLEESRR
TRPC4 act: activators of mouse TRPC4 channel, primary screen, Fluo4 calcium, HEK293 TRPC4beta/mu-opioid cells. Short transient receptor potential channel 4 (Mus musculus), Q9QUQ5. Fluo4 calcium fluorescence; active compounds read high. B-score at 10 µM. 310,000 tested, 0.49% active. AID 2237, 2010;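 active means B-score above 5 SD of library B-scores, and initial fluorescence ratio not above library mean plus 5 SD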;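 further: positive B-score marks a calcium rise read as TRPC4 activation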
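Test system: HEK293 cells stably co-expressing mouse TRPC4beta and mu-opioid receptor | Schedule: Fluo4 dye loading 45 min at room temperature, 110 s recording | Measured by: Kinetic Fluo4 calcium fluorescence, 5 s baseline at 1 Hz | Evaluation: B score of integrated ratio | Controls: Buffer (low) and maximal DAMGO (high)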
TRPC6 act: mouse TRPC6 channel activators, primary screen, cell-based, HEK293, membrane potential dye | Short transient receptor potential channel 6 (Mus musculus), Q61143 | HEK293-TRPC6 membrane potential dye fluorescence; active compounds read high | B-score at 10 µM | 310,000 tested, 0.13% active | AID 2550, 2010;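 active means B-score of the integrated fluorescence ratio above library mean plus 3 SD, and starting fluorescence ratio within library mean plus 5 SD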;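 further: higher score means more depolarization so channel activation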
HEK293 MPD ctr: parental HEK293 membrane potential modulation, confirmation, counter-screen for TRPC6 modulator project, cell-based | shares compounds with TRPC6 inh | AID 488924, 2010 | membrane potential signal change, % at 10 µM | 2,400 tested, 51% active | membrane potential dye fluorescence;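 active means membrane potential signal moves up or down beyond 5 SD from buffer-only wells, on both duplicate plates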
HEK293 MPD ctr 2: parental HEK293 nonspecific activity of TRPC6 modulators, second screen | membrane potential dye fluorescence; after compound, maximal acetylcholine stimulation | shares compounds with TRPC6 inh | inhibition, % at 10 µM | 2,400 tested, 14% active;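 active means membrane potential signal drops by more than 5 SD from the mean control signal, in both duplicate plates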;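 further: plate controls were acetylcholine ECmax control wells for no effect and buffer only wells for full effect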
TRPC4 ctr mod: TRPC4 modulation by TRPC6 hit compounds, confirmation, selectivity assay for TRPC6 modulator project, cell-based, HEK293 TRPC4/mu-opioid, membrane potential dye, mouse; shares compounds with TRPC6 inh; membrane potential fluorescence; percent change from control (negative = decrease, positive = increase), % at 10 µM; 2,400 tested, 69% active; AID 488927, 2010;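 active means membrane potential signal moved up or down beyond 5 SD of buffer control wells, in both duplicate plates, actives on both sides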;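 further: plate controls were assay buffer wells for no effect and DAMGO maximal-effect wells for full effect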
TRPC4 ctr inh 2: second selectivity test of TRPC6 modulators against mouse TRPC4; inhibition, % at 10 µM; HEK293 TRPC4/mu-opioid, membrane potential dye fluorescence; stimulated with maximal-effect DAMGO; 2,400 tested, 55% active; shares compounds with TRPC6 inh;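 active means drop in membrane potential signal beyond 5 SD of the control wells in both duplicate plates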;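 further: TRPC4 counter screen for TRPC6 hits run under conditions tuned for TRPC6 not TRPC4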
TRPC6 block conf: mouse TRPC6 channel inhibitors, confirmation, HEK293 cells, membrane potential dye, duplicate; inhibition, % at 10 µM; 3,300 tested, 43% active; AID 488960, 2010; ACh-evoked depolarization; shares compounds with TRPC6 inh;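 active means fluorescence ratio falls more than 5 SD below the full-stimulation control mean, in both duplicate runs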;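 further: integrated fluorescence ratio of peak minus minimum over baseline after agonist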
TRPC6 act conf: mouse TRPC6 channel activators, confirmation, HEK293 cells, membrane potential dye, duplicate; 2,800 tested, 11% active; activation, % at 10 µM; HEK293-TRPC6 membrane potential dye fluorescence, FDSS; shares compounds with TRPC6 inh;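 active means ratio signal rise beyond 5 SD above unstimulated control wells' mean, seen in both duplicate runs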;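 further: plate controls were buffer EC0 wells for no effect and acetylcholine ECmax response for full effect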
Active calls of the source: *. Sampled rows, rich in hits. Any-hit rate of the full collection: about 2.3%.

COc1ccccc1C(=O)NC(=O)COC(=O)C1(C)CC1(Cl)Cl (centres undefined) was read as TRPC4 block inactive, TRPC4 PAM inactive, TRPC6 inh inactive, TRPC4 act inactive and TRPC6 act inactive.
C/C(=N/OC(=O)c1c(-c2ccccc2Cl)noc1C)c1cnccn1 was read as TRPC4 block inactive, TRPC4 PAM inactive, TRPC6 inh -6.05*, TRPC4 act inactive, TRPC6 act inactive, HEK293 MPD ctr 107.5%*, HEK293 MPD ctr 2 inactive, TRPC4 ctr mod 21.0%*, TRPC4 ctr inh 2 inactive and TRPC6 block conf 52.5%*.
For COc1ccc(OC)c(NC(=O)CSc2nnc(C3CCCCC3)n2N)c1 the results were TRPC4 block inactive, TRPC4 PAM inactive, TRPC6 inh inactive, TRPC4 act inactive and TRPC6 act inactive.
For CN1CCN(CC(=O)Nc2cc(N(C)C)nc3ccccc23)CC1 the results were TRPC4 block inactive, TRPC4 PAM inactive, TRPC6 inh -6.79*, TRPC4 act inactive, TRPC6 act inactive, HEK293 MPD ctr -154.5%*, HEK293 MPD ctr 2 inactive, TRPC4 ctr mod -25.5%*, TRPC4 ctr inh 2 44.0%*, TRPC6 block conf inactive and TRPC6 act conf inactive.
Screening CCOC(=O)c1c(S(=O)(=O)N2CCC(C)CC2)c(C)n(C)c1C returned TRPC4 block inactive, TRPC4 PAM inactive, TRPC6 inh inactive, TRPC4 act inactive and TRPC6 act inactive.
`CCS(=O)(=O)N1Cc2ccccc2CC1C(=O)Nc1nnc(SCc2ccc(C#N)cc2)s1` (centres undefined) gave TRPC4 block inactive, TRPC4 PAM inactive, TRPC6 inh inactive, TRPC4 act inactive, TRPC6 act 22.6*, HEK293 MPD ctr inactive, HEK293 MPD ctr 2 inactive, TRPC4 ctr mod inactive, TRPC4 ctr inh 2 inactive, TRPC6 block conf inactive and TRPC6 act conf inactive.
`CCN(CC(=O)NCc1ccc(F)cc1)C(=O)/C=C/c1ccc(S(=O)(=O)N(CC)CC)cc1` gave TRPC4 block inactive, TRPC4 PAM inactive, TRPC6 inh inactive, TRPC4 act inactive and TRPC6 act inactive.
Screening CCN(CC)c1ccc(/C=N\NC(=O)c2cccc3cc[nH]c23)cc1 returned TRPC4 block inactive, TRPC4 PAM inactive, TRPC6 inh -5.67*, TRPC4 act inactive, TRPC6 act inactive, HEK293 MPD ctr inactive, HEK293 MPD ctr 2 inactive, TRPC4 ctr mod -12.5%*, TRPC4 ctr inh 2 54.5%*, TRPC6 block conf inactive and TRPC6 act conf inactive.
`CCCCCCCOC(=O)C[N+](C)(C)CCOC1CC2CCC1(C)C2(C)C` (centres undefined) gave TRPC4 block inactive, TRPC4 PAM inactive, TRPC6 inh inactive, TRPC4 act inactive and TRPC6 act inactive.
Screening COc1ccc2nc(C)cc(SCC(=O)NNC(=O)COc3ccc(C)cc3)c2c1 returned TRPC4 block inactive, TRPC4 PAM inactive, TRPC6 inh inactive, TRPC4 act inactive and TRPC6 act inactive.
O=C(O)CCCCCN1C(=O)C(O)=C(C(=O)/C=C/c2ccccc2)C1c1cccc([N+](=O)[O-])c1 (centres undefined) was read as TRPC4 block inactive, TRPC4 PAM inactive, TRPC6 inh inactive, TRPC4 act inactive, TRPC6 act 16.8*, HEK293 MPD ctr inactive, HEK293 MPD ctr 2 inactive, TRPC4 ctr mod 9.5%*, TRPC4 ctr inh 2 inactive, TRPC6 block conf inactive and TRPC6 act conf 39.0%*.
For Cc1cc(C)n2[nH]c(=O)c(N=Nc3ccc(S(N)(=O)=O)cc3)c2n1 the results were TRPC4 block inactive, TRPC4 PAM inactive, TRPC6 inh -14.6*, TRPC4 act inactive, TRPC6 act inactive, HEK293 MPD ctr -397.0%*, HEK293 MPD ctr 2 102.0%*, TRPC4 ctr mod -59.5%*, TRPC4 ctr inh 2 68.5%*, TRPC6 block conf 79.0%* and TRPC6 act conf inactive.
CC(C)(C)NC(=O)C(c1ccc(F)cc1)N(Cc1ccco1)C(=O)CCC(=O)Nc1ccccn1 (centres undefined) was read as TRPC4 block inactive, TRPC4 PAM inactive, TRPC6 inh -6*, TRPC4 act inactive, TRPC6 act inactive, HEK293 MPD ctr 354.5%*, HEK293 MPD ctr 2 inactive, TRPC4 ctr mod 77.5%*, TRPC4 ctr inh 2 inactive and TRPC6 block conf inactive.
`COc1ccc([C@H]2[C@H](C(=O)C(C)(C)C)N3N=Cc4ccccc4C3C23C(=O)OC(C)(C)OC3=O)cc1` (some centres undefined) gave TRPC4 block inactive, TRPC4 PAM inactive, TRPC6 inh -6.03*, TRPC4 act inactive, TRPC6 act inactive, HEK293 MPD ctr inactive, HEK293 MPD ctr 2 inactive, TRPC4 ctr mod 9.0%*, TRPC4 ctr inh 2 inactive, TRPC6 block conf inactive and TRPC6 act conf inactive.
CCc1ccc(O)c(CNCCNCc2cc(CC)ccc2O)c1 was read as TRPC4 block inactive, TRPC4 PAM inactive, TRPC6 inh inactive, TRPC4 act inactive and TRPC6 act inactive.
`CCCCCOc1ccc(Br)cc1CSC(=N)N` gave TRPC4 block inactive, TRPC4 PAM inactive, TRPC6 inh -6.44*, TRPC4 act inactive, TRPC6 act inactive, HEK293 MPD ctr 135.0%*, HEK293 MPD ctr 2 inactive, TRPC4 ctr mod 24.5%*, TRPC4 ctr inh 2 76.0%* and TRPC6 block conf inactive.

Compound activity from PubChem BioAssay.
